# DNMT1 inh: human DNMT1 methyltransferase inhibitors, primary screen, biochemical, molecular beacon, fluorescence, HinP1I cleavage, uHTS. AID 588458, 2011. inhibition (reported as % activation of signal), % at 10 µM. 0.83% of 360,000 active; in the data active means inhibition above about 50%
# Scp1 inh: Scp-1 phosphatase inhibitors, primary screen, biochemical, colorimetric, uHTS; Carboxy-terminal domain RNA polymerase II polypeptide A small phosphatase 1 (Homo …; Recombinant Scp1, phosphopeptide, malachite green phosphate absorbance; inhibition, % at 20 µM; 0.88% of 340,000 active;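 active means inhibition above about 50% at 20 µM, limit read from the data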;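 further: plate controls were DMSO wells with enzyme for no effect and wells lacking enzyme for full effect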
#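 assay system = SCP-1 phosphatase catalytic domain, residues 76-261 | buffer or medium = 50 mM Tris acetate pH 5.5, 0.005% Tween-20, 10 mM MgCl2 | incubation = enzyme reaction 45 min at room temperature, colour 5 min, stabilisation 30 min | signal = Phosphate-binding colour reagent, absorbance read at 630 nm | measure = % inhibition at 20 µM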
# SUMO1 PPI mod: modulators of SUMO1 protein-protein interactions, primary screen, biochemical, uHTS. Small ubiquitin-related modifier 1 (Homo sapiens), P63165. SUMO1 binding to a labelled peptide, TR-FRET, 1 h. AID 602429, 2012. 0.33% of 360,000 active. inhibition, % at 20 µM; in the data active means inhibition above about 37%
# Target sequence (P63165 whole entry, looked up): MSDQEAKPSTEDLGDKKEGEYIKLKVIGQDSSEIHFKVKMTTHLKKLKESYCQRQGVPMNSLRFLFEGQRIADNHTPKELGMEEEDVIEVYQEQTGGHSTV
# NadD block: inhibitors of S. aureus NadD, primary screen, biochemical, colorimetric, uHTS; AID 602399, 2012; inhibition, % at 20 µM; Nicotinate-nucleotide adenylyltransferase NadD (Staphylococcus aureus N315); purified NadD enzyme, colorimetric absorbance read-out; 0.78% of 360,000 active; in the data active means inhibition above about 26%
# STEP inh: STEP phosphatase inhibitors, primary screen, biochemical, fluorescence intensity, uHTS. Tyrosine-protein phosphatase non-receptor type 5 (Homo sapiens), P54829. recombinant STEP, OMFP fluorogenic substrate. inhibition, % at 20 µM. 0.25% of 360,000 active;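 active means inhibition at 20 µM, scaled per plate between control wells, above about 37%, limit read from the data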;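 further: 0% = DMSO with enzyme and substrate and 100% = substrate only without enzyme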
# Target sequence (P54829 whole entry, looked up): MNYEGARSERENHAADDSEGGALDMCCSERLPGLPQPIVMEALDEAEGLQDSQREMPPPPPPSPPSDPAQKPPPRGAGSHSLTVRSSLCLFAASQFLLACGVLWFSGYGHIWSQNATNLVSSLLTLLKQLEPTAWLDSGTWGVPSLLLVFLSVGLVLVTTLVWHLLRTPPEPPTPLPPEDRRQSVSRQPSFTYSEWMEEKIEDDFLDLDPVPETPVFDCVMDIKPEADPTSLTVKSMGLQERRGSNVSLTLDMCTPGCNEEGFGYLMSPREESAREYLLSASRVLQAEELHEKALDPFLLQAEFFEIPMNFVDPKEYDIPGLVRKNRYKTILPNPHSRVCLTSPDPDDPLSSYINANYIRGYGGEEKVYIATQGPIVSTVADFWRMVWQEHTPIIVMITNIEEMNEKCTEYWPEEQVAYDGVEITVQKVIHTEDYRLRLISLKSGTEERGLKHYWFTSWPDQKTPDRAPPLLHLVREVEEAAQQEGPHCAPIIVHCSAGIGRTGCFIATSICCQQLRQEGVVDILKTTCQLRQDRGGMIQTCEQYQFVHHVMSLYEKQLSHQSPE
#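 Also added – OMFP at 25 µM · Test system – STEP tyrosine phosphatase · Technique – FITC-channel fluorescence of OMFP product · Schedule – 20 min at room temperature, dark · Evaluation – control-normalized % inhibition with plate pattern correction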
# LMPTP block: LMPTP phosphatase inhibitors, primary screen, biochemical, fluorescence intensity, uHTS; 0.22% of 360,000 active; inhibition, % at 20 µM; recombinant LMPTP-A, OMFP fluorogenic substrate;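 active means compounds that cut the enzyme signal by at least half of the control window in the single-dose screen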;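 further: plate controls were DMSO wells with enzyme plus substrate for no effect and substrate without enzyme for full effect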
#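 material = LMPTP-A | quantity = 0.625 nM enzyme | reagent = OMFP substrate, 400 µM final | buffer or medium = Bis-Tris pH 6.0, DTT, detergent | detection = endpoint fluorescence intensity from OMFP dephosphorylation | dosing = single 20 µM dose | read-out basis = % inhibition relative to no-enzyme and uninhibited control wells | control set = no-enzyme and uninhibited controls | timing = 50 min at room temperature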
# Scp1 confirm: Scp-1 phosphatase inhibitors, retest, confirmation, biochemical, colorimetric, single concentration; inhibition, % at 20 µM; shares compounds with Scp1 inh; 61% of 2,500 active; AID 540281, 2011; recombinant SCP-1 catalytic domain, phosphate release, malachite green absorbance;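 further: plate controls were DMSO with enzyme for no effect and buffer wells lacking enzyme for full effect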
# MG interference: colorimetric readout interference by compounds, confirmation, artefact control for Scp-1 inhibitor project, biochemical, single concentration. shares compounds with Scp1 inh. Colorimetric interference counterscreen, malachite green absorbance 630 nm. apparent inhibition (interference), % at 20 µM. 2,500 tested, under 10 active. AID 540313, 2011;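 further: compounds added after enzyme reaction finished so only phosphate colour detection is probed; plate controls were DMSO wells with completed Scp-1 reaction for no effect and substrate wells lacking enzyme for full effect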
# Scp-1 Tm shift: Scp-1 binding by thermal shift, confirmation, orthogonal assay for Scp-1 inhibitor project, biophysical, differential scanning fluorimetry; shares compounds with Scp1 inh; Recombinant SCP1, Sypro Orange thermal shift Tm; thermal shift relative to vanadate control, % at 40 µM; 25% of 1,500 active; AID 540329, 2011;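 active means substances whose mean melting-temperature shift, as a percentage of the reference inhibitor's shift, reaches about 5.3%, limit read from the data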;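 further: 0% = Tm of DMSO wells and 100% = Tm with sodium orthovanadate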
# Beacon interf DR: spectral interference with molecular beacon fluorescence, dose response, artefact control for DNMT1 inhibitor project, biochemical, fluorescent molecular beacon. shares compounds with DNMT1 inh. spectral interference counter-screen. IC50, µM. 200 tested, under 10 active. AID 602382, 2012; call rule not given here
# DNMT1 inh conf: DNMT1 methyltransferase inhibitor retest, confirmation, biochemical, molecular beacon, fluorescence, single concentration; shares compounds with DNMT1 inh; DNMT1 molecular beacon HinP1I cleavage; inhibition, % at 10 µM; 8% of 2,300 active; AID 602385, 2012;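 active means average inhibition of at least 30% in the single-concentration confirmation test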
# Beacon interf: shows spectral interference in the DNMT1 beacon assay | 1% of 2,300 active | DNMT1 molecular beacon spectral interference counterscreen, fluorescence 485/520 | AID 602387 | activation (fluorescence interference), % at 10 µM | shares compounds with DNMT1 inh;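 active means activation of at least 30% at 10 µM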;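 further: DNMT1 catalytic domain with a HinP1I cleavage step and a FAM/dabcyl DNA beacon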
# NadD conf: inhibitors of S. aureus NadD, confirmation, biochemical, colorimetric, single concentration. purified S. aureus NadD, colorimetric enzyme assay. shares compounds with NadD block. inhibition, % at 20 µM. 13% of 2,000 active; in the data active means inhibition mostly above about 42%, no sharp cut-off; inactive means mostly below about 42%
# Active calls of the source: *; x = no result given; ! = not confirmed by another sample. Only some compounds are listed: those with a hit (about 2.4% of all), similar ones and a draw of the others.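 How the source made its calls, unless noted: active means inhibition of at least 30% at 20 µM; inactive means the rest.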
SMILES,DNMT1 inh,Scp1 inh,SUMO1 PPI mod,NadD block,STEP inh,LMPTP block,Scp1 confirm,MG interference,Scp-1 Tm shift,DNMT1 inh conf,Beacon interf,NadD conf,others
CC(C(N)=O)N1C(=O)NC2(CCCc3ccccc32)C1=O (stereo unspecified),3,-3,12,-1,1,-1,x,x,x,x,x,x,
Cc1ccnc(NS(=O)(=O)c2ccc(N3C(=O)c4c(Cl)c(Cl)c(Cl)c(Cl)c4C3=O)cc2)n1,12,67*,29,34*,17,0,27,-14,x,x,x,6,
CSc1nc(SCCO)c2sc3nc(-c4ccco4)c4c(c3c2n1)CC(C)(C)OC4,98*,79*,60*,60*,8,45,43*,-10,7.4*,8,1,21,
Cc1cc2oc(C(=O)Nc3ccc(S(=O)(=O)Nc4nccs4)cc3)cc(=O)c2cc1Cl,37,52*,9,64*,2,36,30,-11,x,x,x,23,
CCN(CC)C(=O)CSc1ncnc2c(-c3cccs3)nsc12,97*,76*,24,34*,4,45,61*,-15,6.0*,5,6,56*,
Cc1csc(NC(=O)c2cc(-c3ccco3)nc3ccccc23)n1,96*,70*,13,75*,1,28,53*,-15,11*,12,-2,53*,
O=C(Nc1cccc(F)c1)N1CCCC(CNS(=O)(=O)Cc2ccccc2)C1 (stereo unspecified),-4,-9,-2,-4,0,1,x,x,x,x,x,x,
COc1cccc(/C=C2/Sc3ccc(C(=O)NCCN4CCCC4)cc3NC2=O)c1,-16,-7,-106,-9,2,-7,x,x,x,x,x,x,
COc1ccc(Cl)cc1C(=O)NNC(=O)c1nn(C)c(=O)c2ccccc12,1,-9,-6,2,-1,-2,x,x,x,x,x,x,
Oc1ccc(C[C@H]2CNC(=S)N2CC2CCCN2C[C@H](Cc2ccc(O)cc2)N2C[C@H](Cc3ccccc3)N(CC3CCCCC3)C2=S)cc1 (stereo partly specified),-19,50*,3,51*,0,6,9,9,x,x,x,55*,
CC(C)c1cccc(-c2ccc3c(c2)S(=O)(=O)c2cccc(C(=O)NCc4ccco4)c2C3=O)c1,49,68*,3,34*,2,2,49*,0,11*,x,x,42,
COc1ccc(-c2csc(NC(=O)CSc3nc(C)nc4sc(C(=O)O)c(C)c34)n2)cc1,81*,87*,22,30*,0,3,64*,-13,10*,62*,5,22,Beacon interf DR=>99
CC(C)C[C@H]1CN([C@@H](CC(C)C)CN2CCCC2CN2C(=S)NC[C@@H]2Cc2ccc(O)cc2)C(=S)N1CC1CCCCC1 (stereo partly specified),-5,21,7,29,5,3,x,x,x,x,x,x,
O=C(Cn1c(=O)n(Cc2ccco2)c(=O)c2c3c(sc21)CCCCC3)Nc1ccccc1,93*,74*,14,51*,5,21,44*,-29,7.9*,13,2,41,
Cc1cccc(C(=O)Nc2ccccc2C(=O)Nc2ccc(C(=O)O)cc2)c1,-2,-10,1,-9,0,-2,x,x,x,x,x,x,
O=C(N/N=C/c1ccco1)c1cccc(N2Cc3ccccc3C2)c1,80*,79*,23,35*,1,40,46*,-5,11*,x,x,47,
Cc1ccc(C(=O)NN2CC(O)=C(c3nc(-c4cccc([N+](=O)[O-])c4)cs3)C2=N)cc1,80*,75*,1,33*,20,13,43*,-7,6.1*,39*,-2,-4,Beacon interf DR=>99
CCOC(=O)CCSCC(=O)Nc1nnc(C)s1,1,-4,0,-8,2,-2,x,x,x,x,x,x,
Cc1ccc(C)[n+](CC(=O)c2ccc(-c3ccccc3)cc2)c1,4,9,-10,8,-2,1,x,x,x,x,x,x,
N=c1c(S(=O)(=O)c2ccc(Cl)cc2)cc2c(=O)n3ccccc3nc2n1Cc1ccco1,21,52*,-4,43*,5,5,4,-1,x,x,x,13,
Cc1cn(CC(=O)N[C@H](C)c2cccc3ccccc23)c(=O)[nH]c1=O,1,0,0,-2,-2,-2,-21,-20,x,x,x,x,
Cc1cccn2c(=O)c3cc(C#N)c(=NC(=O)c4ccccc4)n(Cc4ccco4)c3nc12,25,87*,13,32*!,5,29,1,-21,x,x,x,12,
NC1=NC2(CCCCC2)n2c(nc3ccccc32)N1,8,-7,0,-2,0,22,x,x,x,x,x,x,
Cc1cccc(C(=O)N=c2c(C#N)cc3c(=O)n4cccc(C)c4nc3n2Cc2ccco2)c1,51*!,85*!,51*!,42*,6,36,46*,-11,15*,2,0,30,
Clc1ccc(-c2ccc(-c3nn4c(-c5ccco5)nnc4s3)o2)cc1,78*,77*,30,35*,5,26,50*,-11,-1,2,-1,9,

# Screening data (PubChem BioAssay)
